# Measurements reported in PubChem BioAssay AID624466 (The Scripps Research Institute Molecular Screening Center, 2012).
# The campaign covered roughly 360,000 compounds. About 5,400 (1.5%) were called active.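 How the source made its calls: active means inhibition above a per-plate cutoff, the mean inhibition of test compounds on that plate plus 3 SD (cut at about 49% in these data); inactive means the rest.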 The list comes from a sample in which actives are over-represented; it also holds similar structures and randomly drawn compounds.
# Biological target: Trace amine-associated receptor 1 (Homo sapiens) (UniProt Q96RJ0)
# Sequence (Q96RJ0 whole entry, looked up): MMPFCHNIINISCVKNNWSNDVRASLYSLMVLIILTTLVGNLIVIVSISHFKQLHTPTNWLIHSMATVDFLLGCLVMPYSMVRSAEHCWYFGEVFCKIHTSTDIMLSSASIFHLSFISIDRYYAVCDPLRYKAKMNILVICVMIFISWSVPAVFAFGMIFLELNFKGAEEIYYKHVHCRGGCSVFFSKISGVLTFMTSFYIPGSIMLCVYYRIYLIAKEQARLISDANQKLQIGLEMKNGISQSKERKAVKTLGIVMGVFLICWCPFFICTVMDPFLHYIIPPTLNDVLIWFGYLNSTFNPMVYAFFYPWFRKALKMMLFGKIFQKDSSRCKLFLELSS
# Assay: blockers of beta-PEA-driven TAAR1 calcium signal – Fluo-8 calcium fluorescence, CHO RD-HGA16 cells, primary screen (AID 624466);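 further: 0% = DMSO plus EC80 beta-PEA response and 100% = DMSO alone without agonist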
# Conditions: CHO RD-HGA16 TAAR1, Fluo-8 calcium fluorescence, antagonist; at 3 µM; stronger effect = higher value
# In short: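 System: RD-HGA16 CHO cells with stable hTAAR1 and Gα16 | Probe or stimulus: EC80 β-phenethylamine stimulus | Dosing: 3 µM, single point | Times: Dye loading 75 min at 37 °C, then 30 min room temperature | Measured by: Fluo-8 calcium-sensitive fluorescence | Read-out basis: % inhibition of agonist calcium response | Replicates: n of 1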
row,Compound,inhibition
1,C=CCc1cc(S(=O)(=O)c2ccc(O)c(CC=C)c2)ccc1O,56.9% (active)
2,CCC(C(=O)OCC(=O)Nc1ccccc1-c1ccccc1)c1ccccc1 (stereo not drawn),36.7% (inactive)
3,COC(=O)[C@]12C[C@H](CC(=O)NCCC(C)C)C(=O)N(CCc3ccc(OC)c(OC)c3)C1=C[C@H](C(C)(C)C)O[C@@H]2C,-15.9% (inactive)
4,Cc1ccc2cc(C)c(N3CCN(c4ccc(F)cc4)CC3)nc2c1,-19.1% (inactive)
5,COc1ccc(CC(N)c2csc(NC(=O)Cc3ccccc3)n2)cc1 (stereo not drawn),15.7% (inactive)
6,Cc1ccc(N)cc1CN1CCN(c2ncc(Cc3ccccc3)cn2)CC1,-11.9% (inactive)
7,O=C(Nc1ccc2ccccc2c1)/C(=C\c1ccc2c(c1)OCO2)NC(=O)c1ccco1,12.7% (inactive)
8,CC(C)c1c(C(=O)N/N=C/c2ccccc2C(=O)O)nnn1-c1nonc1N,-11.8% (inactive)
9,O=C(COC(=O)c1cc(S(=O)(=O)N2CCOCC2)ccc1Cl)NCCc1ccccc1,-6.27% (inactive)
10,CCCCC(=O)NNC(=S)NC(=O)C(c1ccccc1)c1ccccc1,106% (active)
11,CC(=O)C12CC(C)=C(C)CC1CC1C3CCC4=CC(=O)CCC4(C)C3CCC12C (stereo not drawn),-34.7% (inactive)
12,Cc1cccc(N(C)C(=O)CN2C(=O)COc3ccc(S(=O)(=O)N4CCCCCC4)cc32)c1,28.5% (inactive)
13,COCCn1c(C)cc(C(=O)CSc2nnc(C3CC3)n2C2CC2)c1C,10.2% (inactive)
14,C[C@H](NC(=O)c1nc[nH]c1C(=O)NCC(=O)OC(C)(C)C)c1ccccc1,-2.15% (inactive)
15,COC(=O)[C@]1(Cc2ccccc2)NC=C(C(=O)c2ccccc2)[C@@H]1c1cccc(OC)c1,-1.81% (inactive)
16,COCCNC(=O)c1cc2c(Br)ccc(Br)c2nc1N,-4.31% (inactive)
17,CCCCn1c(SCC(=O)N2CCC(C(=O)OCC)CC2)nc2cc(S(N)(=O)=O)ccc21,-5.42% (inactive)
18,Cc1ccc(SCC(=O)Nc2ccc3c(c2)OCCO3)cc1,-11.4% (inactive)
19,NC(=O)C1=C[C@@H](c2csc3ccccc23)C[C@@H](OCc2ccc(CO)cc2)O1,17.2% (inactive)
20,OC(c1cc(Cl)cc(Cl)c1)c1ncc(-c2ccccc2C(F)(F)F)[nH]1 (stereo not drawn),11.8% (inactive)

row,Compound,inhibition
1,O=C(NNC(=S)NC(=O)c1cn(-c2ccccc2)nc1-c1ccccc1)c1ccncc1,49.8% (active)
2,COc1ccc(C(=O)NNC(=S)NC(=O)c2ccccc2)cc1,66.3% (active)
3,CCC(=O)Oc1cccc(C(=O)Nc2ccc(-c3nnc(-c4ccco4)o3)cc2)c1,63.3% (active)
4,CN(c1ccccc1)S(=O)(=O)c1cc(C(=O)N2CCN(c3ncccn3)CC2)ccc1Cl,42.5% (inactive)
5,CCOC(=O)c1sc(=NC(=O)c2ccc(Br)cc2)n(C)c1C,-21.9% (inactive)
6,Cc1ncc([N+](=O)[O-])n1CCOC(=O)c1ccc(Br)cc1,11.2% (inactive)
7,CCOC(=O)/C=C/c1ccccc1O,-4.54% (inactive)
8,N#Cc1ccc(-c2nc3cc(C#N)c(C#N)cc3nc2-c2ccccc2)cc1C#N,-9.51% (inactive)
9,COc1ccccc1C(=O)Nc1ccc(C)c(S(=O)(=O)N2CCCCC2)c1,35.1% (inactive)
10,COc1ccc(NC(=O)CNc2cc(S(=O)(=O)N3CCOCC3)ccc2N2CCOCC2)c(OC)c1,14.2% (inactive)
11,CC(C)CN1C(=O)CN(S(C)(=O)=O)CC1(C)C(=O)NCc1ccccc1 (stereo not drawn),-16.9% (inactive)
12,O=C1NC[C@@H](CCCCN2CCN(CCc3ccc(O)cc3)C(=O)C2=O)N(CC2CCCCC2)C1=O,3.12% (inactive)
13,O=C(COC(=O)Cc1ccccc1F)NCCc1ccccc1,72.9% (active)
14,Cc1ccc(SCC(=O)c2cc(C)c(OC(=S)N(C)C)c(C)c2)cc1,57% (active)
15,CC(C)CC1C(=O)N(Cc2cn(CC3CCCCC3)nn2)CCS(=O)(=O)N1Cc1ccc(-c2ccc(Cl)cc2)cc1 (stereo not drawn),-15.1% (inactive)
16,COC(=O)c1cc2c(c3c4cc(F)ccc4n(S(=O)(=O)c4ccccc4)c13)C(=O)N(Cc1ccccc1OC)C2,-0.96% (inactive)
17,COc1cccc(/C=N/Nc2cc(C)nc(-c3ccccc3O)n2)c1O,64.5% (active)
18,CCOCCn1c(-c2ccccc2)nc2ccccc21,-32.8% (inactive)
19,Cc1ccc(C(=O)N2CC(=O)Nc3ccccc32)o1,-3.59% (inactive)
20,COc1ccc(C(=O)N(C)Cc2ccc(OC)c(OC)c2OC)cc1S(=O)(=O)N1CCOCC1,-9.36% (inactive)

row,Compound,inhibition
1,CN=C1SC(CC(=O)Nc2ccc(C(=O)O)cc2)C(=O)N1C (stereo not drawn),-12.5% (inactive)
2,Cc1ccccc1NC(=O)Cc1nc(COC(=O)CNC(=O)c2ccc(Cl)cc2Cl)cs1,-26.5% (inactive)
3,O=C(CCCCCn1c(=S)[nH]c2cc3c(cc2c1=O)OCO3)N1CCN(c2ccc(F)cc2)CC1,11.1% (inactive)
4,COC(=O)C1=C(C)N(Cc2ccccc2C(F)(F)F)C(=NCc2ccc(OC)cc2)NC1c1cccc(C(F)(F)F)c1 (stereo not drawn),4.48% (inactive)
5,NS(=O)(=O)c1cccc(NC(=O)COC(=O)c2cc([N+](=O)[O-])ccc2N2CCCC2)c1,7.66% (inactive)
6,CC[C@H](NC(=O)[C@H](Cc1ccccc1)NC(=O)[C@H]1O[C@@H](n2cnc3c(=O)[nH]c(N)nc32)[C@H](O)[C@@H]1O)c1ccccc1,-41.7% (inactive)
7,CC1CCN(C(=O)c2ncn3c2C(=O)N[C@@H](C)C3)CC1,-2.44% (inactive)
8,O=C(N/C(=C\c1ccc([N+](=O)[O-])cc1)C(=O)N1CCCCC1)c1ccco1,9.56% (inactive)
9,Cc1ccc(CNC(=O)c2ccccc2CCc2ccccc2)cc1,49.7% (active)
10,Cc1cccc(C(=O)NCC(=O)OCC(=O)N(C)CC(=O)Nc2ccccc2Cl)c1,-23.2% (inactive)
11,COc1ccc(CCNC2=C(Cl)C(=O)N(Cc3ccccc3)C2=O)cc1OC,63% (active)
12,O=C(COC(=O)CCc1nc2ccccc2c(=O)[nH]1)Nc1ccc(N2CCOCC2)cc1,0.61% (inactive)
13,CCCCCCCCN1C(=O)[C@@H](CC(=O)N2CCN(C(=O)OCC)CC2)C[C@@]2(C(=O)OC)C1=C[C@H](C1CCCC1)O[C@@H]2C,-10.4% (inactive)
14,CC1CCCN(c2cccc3c2S(=O)(=O)N(Cc2ccc(F)cc2)[C@@H](C)[C@H](c2ccccc2)O3)C1 (stereo partly drawn),-13.7% (inactive)
15,Cc1ccc(S(=O)(=O)N2CC3C(=O)C[C@@H](c4ccccc4Cl)N(S(=O)(=O)c4ccc(C)cc4)C3CC2c2ccccc2)cc1 (stereo partly drawn),2.68% (inactive)
16,CC(=O)N(C)c1ccc(NC(=O)Nc2cccc3ccccc23)cc1,-1.56% (inactive)
17,O=C(NCc1ccccc1)[C@@H]1CCCN1C(=O)[C@H]1CCCN1C(=O)c1cccc(Cl)c1,-3.29% (inactive)
18,OC(c1ccccc1)(c1ccccc1)C1CCN(CCCOc2ccc(-c3ccsc3)cc2)CC1,51.2% (active)
